This passage reports Tm and folding enthalpy results from the array DNA melting data of Ke et al. (doi:10.1101/2024.01.08.574731).

A short description of series [1]: melting temperature; fluorescence melt of hairpins on a sequencing array, two-state fit, raised by 9.35 °C to match UV melts. Particulars: sodium 0.088 M. In short, it runs like this: (§1)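 Cy3 fluorescence of library hairpins on a sequenced MiSeq flow cell, with annealed Cy3 and quencher oligos, was imaged in 50 mM Na-HEPES pH 8.0, 25 mM NaCl in 2.5 °C steps up to 60 °C. Signals were normalised to pre-quench Cy3 and to control variants. Melting temperature and folding enthalpy came from bootstrapped two-state fits, inverse-variance combined over four replicates. Fitted temperatures were raised by 9.35 °C to match UV melts.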

Series [2] in a line: folding enthalpy; higher = less favourable; fluorescence melt of hairpins on a sequencing array, two-state fit. Particulars: sodium 0.088 M. In short, it runs like this: as §1

Turning to GCCGAGCGAAAGCTGTGC ((..(((....)))..)), the Tm in series [1] was 41.2 °C. The folding enthalpy in series [2] was -15.2 kcal/mol.

On to GCCGATGGAAACATCAGC ((.((((....)))).)), for which, in series [1], the Tm is 41.5 °C. Also, the folding enthalpy in series [2] was -24.5 kcal/mol.

For GCCGATGGAAACGTCGGC (((((.(....).))))), in series [1], the Tm amounted to 62.7 °C. In series [2], the folding enthalpy was -44.9 kcal/mol.

In the case of GCCGCAGGAAACTGCGAC (.(((((....))))).), the Tm in series [1] is 48.8 °C. Further, the folding enthalpy in series [2] was -13.1 kcal/mol.

As for GCCGCCCCGAAAGGGGGC (((..(((....)))))), the Tm in series [1] worked out at 67.5 °C. For the same sequence, in series [2], the folding enthalpy was -6.87 kcal/mol.

For the sequence GCCGCCGAAAGGCGCGGC ((((((....)))..))), in series [1], the Tm came out at 69.3 °C. Further, in series [2], the folding enthalpy is -11.2 kcal/mol.

Consider GCCGCCGAAAGGCTGGGC ((((((....)))..))), for which, in series [1], the Tm came to 64.8 °C. In addition, the folding enthalpy in series [2] is -20.4 kcal/mol.

Consider GCCGCGCGAAAGCGATGC ((..(((....)))..)), for which, in series [1], the Tm turned out to be 45.3 °C. Besides, the folding enthalpy in series [2] is -15.2 kcal/mol.

As for GCCGCGCGAAAGCGCCGC ((.((((....)))).)), the Tm in series [1] was 59.7 °C. The folding enthalpy in series [2] was -16.6 kcal/mol.

For the sequence GCCGCGCGAAAGCTCTGC ((.(.((....)).).)), the Tm in series [1] was found to be 30.7 °C. Moreover, the folding enthalpy in series [2] is -10.9 kcal/mol.

Take GCCGGAGGAAACCCCAGC ((.((.(....).)).)): the Tm in series [1] came out at 16.8 °C. The folding enthalpy in series [2] is -6.86 kcal/mol.

On to GCCGGAGGAAACCCCGAC (.(((.(....).))).), for which the Tm in series [1] is 30.2 °C. Moreover, the folding enthalpy in series [2] was -6.74 kcal/mol.

For the sequence GCCGGCGAAAGCCTGGC ((((((....))).))), in series [1], the Tm amounted to 68.8 °C. Further, the folding enthalpy in series [2] was -24.8 kcal/mol.

In the case of GCCGGCGGAAACACCGGC (((((.(....).))))), in series [1], the Tm was 66.8 °C. Further, in series [2], the folding enthalpy is -44.1 kcal/mol.

Consider GCCGGGCGAAAGCCACGC ((..(((....)))..)), for which the Tm in series [1] stood at 50 °C. Further, the folding enthalpy in series [2] is -12.7 kcal/mol.

Regarding GCCGGGCGAAAGCCATGC ((..(((....)))..)), the Tm in series [1] worked out at 42.4 °C. Besides, in series [2], the folding enthalpy was -14.4 kcal/mol.

In the case of GCCGGGGCGAAAGCCGGC (((..(((....)))))), the Tm in series [1] was 69 °C. Moreover, the folding enthalpy in series [2] is -20 kcal/mol.

GCCGGTCGAAAGACGGC (((.(((....)))))): the Tm in series [1] was found to be 67.6 °C. For the same sequence, the folding enthalpy in series [2] is -30.1 kcal/mol.

With GCCGGTCGAAAGACTGGC (((.(((....))).))), the Tm in series [1] was determined as 68.3 °C. In addition, the folding enthalpy in series [2] is -32 kcal/mol.

For the sequence GCCGGTGGAAACATCGGC ((((.((....)).)))), the Tm in series [1] was 58.9 °C. The folding enthalpy in series [2] is -45.8 kcal/mol.

As for GCCGGTGGAAACGCTGGC (((.(.(....).).))), the Tm in series [1] was 50.8 °C. In addition, the folding enthalpy in series [2] is -40.9 kcal/mol.

Turning to GCCGGTTCGAAAGAAGGC (((..(((....)))))), in series [1], the Tm amounted to 38.8 °C. The folding enthalpy in series [2] was -22.8 kcal/mol.

On to GCCGTACGAAAGTAGGGC (((.(((....))).))), for which the Tm in series [1] amounted to 60.1 °C. Moreover, the folding enthalpy in series [2] is -40.8 kcal/mol.

In the case of GCCGTACGAAAGTATGGC (((.(((....))).))), in series [1], the Tm is 61.4 °C. The folding enthalpy in series [2] was -42.8 kcal/mol.

Regarding GCCGTATCGAAAGATGGC (((..(((....)))))), the Tm in series [1] is 47.4 °C. In addition, in series [2], the folding enthalpy is -9.59 kcal/mol.

Regarding GCCGTCCGAAAGGAAGGC (((.(((....))).))), the Tm in series [1] stood at 67 °C. In addition, the folding enthalpy in series [2] was -36.4 kcal/mol.

As to GCCGTCGAAAGACACGGC ((((((....)))..))), the Tm in series [1] was found to be 54.6 °C. Besides, the folding enthalpy in series [2] is -27.5 kcal/mol.

Turning to GCCGTCGAAAGACGCGGC ((((((....)))..))), the Tm in series [1] was found to be 61.3 °C. Moreover, the folding enthalpy in series [2] is -15 kcal/mol.

Take GCCGTGCGAAAGCAATGC ((..(((....)))..)): in series [1], the Tm stood at 39.2 °C. Besides, in series [2], the folding enthalpy was -11.2 kcal/mol.

Turning to GCCGTGCGAAAGCAGAGC ((..(((....)))..)), the Tm in series [1] was 51.9 °C. The folding enthalpy in series [2] was -13.5 kcal/mol.

Regarding GCCGTGCGAAAGCAGGC (((.(((....)))))), the Tm in series [1] worked out at 68.2 °C. Also, the folding enthalpy in series [2] was -23.7 kcal/mol.

For GCCGTGCGAAAGCCCAGC ((.(.((....)).).)), the Tm in series [1] amounted to 29.4 °C. The folding enthalpy in series [2] is -10.3 kcal/mol.

With GCCGTGCGAAAGCCCTGC ((.(.((....)).).)), the Tm in series [1] stood at 30.3 °C. Moreover, the folding enthalpy in series [2] is -9.62 kcal/mol.

For GCCGTGCGAAAGCCGGGC (((..((....))..))), in series [1], the Tm was 65.3 °C. For the same sequence, in series [2], the folding enthalpy was -15.1 kcal/mol.

Turning to GCCGTGCGAAAGCGCCGC ((.(.((....)).).)), the Tm in series [1] was 50 °C. The folding enthalpy in series [2] was -14.4 kcal/mol.

Take GCCGTGGGAAACCGTGGC (((..((....))..))): in series [1], the Tm was determined as 47.4 °C. Moreover, the folding enthalpy in series [2] is -28.2 kcal/mol.

For the sequence GCCGTTGGAAACAACAGC ((.((((....)))).)), the Tm in series [1] amounted to 41.6 °C. Further, the folding enthalpy in series [2] is -18.7 kcal/mol.

As for GCCTAACGAAAGTTTGGC (((.(((....))).))), the Tm in series [1] amounted to 54.2 °C. For the same sequence, in series [2], the folding enthalpy was -50.4 kcal/mol.

As to GCCTAAGAAATTAGGC ((((((....)))))), the Tm in series [1] came to 52.5 °C. Moreover, the folding enthalpy in series [2] is -28.8 kcal/mol.

As to GCCTAAGGAAACTTAGAC (.(((((....))))).), the Tm in series [1] worked out at 27.8 °C. Besides, the folding enthalpy in series [2] is -19.8 kcal/mol.

On to GCCTACACGAAAGTGGGC (((..(((....)))))), for which, in series [1], the Tm amounted to 50.5 °C. Further, in series [2], the folding enthalpy is -22.2 kcal/mol.

In the case of GCCTACCGAAAGGTGGC (((.(((....)))))), the Tm in series [1] is 57 °C. Further, the folding enthalpy in series [2] is -25.4 kcal/mol.

As for GCCTACCGAAAGGTGGGC (((.(((....))).))), in series [1], the Tm was determined as 69.1 °C. For the same sequence, the folding enthalpy in series [2] is -38.6 kcal/mol.

With GCCTACGAAAGTAGTGGC ((((((....)))..))), the Tm in series [1] is 48.4 °C. The folding enthalpy in series [2] was -24.3 kcal/mol.

With GCCTACGAAAGTATGGGC ((((((....)))..))), the Tm in series [1] was 46.5 °C. Further, the folding enthalpy in series [2] was -34.8 kcal/mol.

For the sequence GCCTACGGAAACGCAGGC ((((.((....)).)))), in series [1], the Tm was found to be 52.6 °C. Moreover, the folding enthalpy in series [2] was -27.6 kcal/mol.

GCCTAGCGAAAGCGAAGC ((.(.((....)).).)): the Tm in series [1] was 41.9 °C. In addition, in series [2], the folding enthalpy was -16.1 kcal/mol.

As for GCCTAGCGAAAGCGACGC ((.(.((....)).).)), the Tm in series [1] stood at 47.8 °C. In addition, the folding enthalpy in series [2] is -15.3 kcal/mol.

For GCCTAGCGAAAGCTCAGC ((..(((....)))..)), the Tm in series [1] came to 34.7 °C. Besides, in series [2], the folding enthalpy was -14.6 kcal/mol.

With GCCTAGCGAAAGCTGAGC ((..(((....)))..)), the Tm in series [1] is 48.8 °C. For the same sequence, the folding enthalpy in series [2] was -10.7 kcal/mol.

Take GCCTAGCGAAAGCTGCGC ((..(((....)))..)): the Tm in series [1] was 49.6 °C. The folding enthalpy in series [2] is -17.6 kcal/mol.

Consider GCCTAGCGAAAGCTGTGC ((..(((....)))..)), for which, in series [1], the Tm worked out at 41.2 °C. The folding enthalpy in series [2] is -13 kcal/mol.

For GCCTAGGGAAACCTGGGC (((.(((....))).))), in series [1], the Tm is 55.1 °C. Further, in series [2], the folding enthalpy is -38.3 kcal/mol.

With GCCTATACGAAAGTAGGC (((..(((....)))))), the Tm in series [1] amounted to 48.3 °C. The folding enthalpy in series [2] is -28.6 kcal/mol.
